Reference: ChEMBL document CHEMBL4765431, “Novel phthalide derivatives: Synthesis and anti-inflammatory activity in vitro and in vivo” (Eur J Med Chem, 2020)
Calls of active or inactive are those of the source. The rule behind the calls is not given here.

Columns and labels:
[1] = system: RAW264.7; test: Cytotoxicity against mouse RAW264.7 cells assessed as reduction in cell viability at 20 uM incubated for 24 hrs by MTT assay; type: cell-based; details: raw264.7, 24 h
Procedure, shortened: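 RAW264.7 cells (1 × 10^4/well, used 24 h after seeding) exposed to 20 µM for 24 h. MTT (5 mg/mL stock) added for 4 h, supernatant removed, crystals dissolved in DMSO with 10–15 min shaking, absorbance at 492 nm.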

[2] = system: RAW264.7; test: Antiinflammatory activity in mouse RAW264.7 cells assessed as inhibition of LPS-induced nitric oxide production at 10 uM preincubated for 1 hr followed by LPS stimulation and measured after 24 hrs by Griess reagent-based assay relative to control; type: functional; details: time 25 hrs
Procedure, shortened: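 RAW264.7 cells (7 × 10^4/well, used 24 h after seeding) in DMEM with 10% heat-inactivated FBS, 37 °C, 5% CO2. Pretreated 1 h with compound (10 µM screen; 0.625–10 µM dose series), then LPS 0.5 µg/mL for 24 h. Supernatant mixed 1:1 with Griess reagent, 15 min at room temperature, absorbance read at […].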

[3] = system: RAW264.7; test: Antiinflammatory activity in mouse RAW264.7 cells assessed as inhibition of LPS-induced nitric oxide production preincubated for 1 hr followed by LPS stimulation and measured after 24 hrs by Griess reagent-based assay; type: functional, cell-based
[4] = system: RAW264.7; test: Cytotoxicity against mouse RAW264.7 cells assessed as reduction in cell viability incubated for 24 hrs in presence of LPS by MTT assay; type: cell-based; details: RAW264.7, 24 h
[5] = system: RAW264.7; test: Cytotoxicity against mouse RAW264.7 cells assessed as reduction in cell viability incubated for 24 hrs in absence of LPS by MTT assay; type: cell-based; details: RAW264.7, 24 h
[6] = system: Rattus norvegicus; test: Antiarthritic activity in Sprague-Dawley rat model of arthritis assessed as decrease in CFA-induced synovial hyperplasia at 60 mg/kg, ig administered daily for 28 days starting from 14 days post-immunization and measured every 3 days by H and E staining based histopathological analysis; type: functional, organism-based; details: time 28.0 day
[7] = system: Rattus norvegicus; test: Antiarthritic activity in Sprague-Dawley rat model of CFA-induced arthritis assessed as intact joint cavity at 60 mg/kg, ig administered daily for 28 days starting from 14 days post-immunization and measured every 3 days by H and E staining based histopathological analysis; type: functional, organism-based; details: time 28.0 day

| Compound | Activity [1] | inhibition at 10 µM [2] [%] | IC50 [3] [µM] | IC50 [4] [µM] | IC50 [5] [µM] | Activity [6] | Activity [7] |
| --- | --- | --- | --- | --- | --- | --- | --- |
| COc1cc(OC)c2c(c1)C(C(O)c1ccc(O)cc1)OC2=O (stereo unspecified) | Non-Toxic | 46.1 | > 10 | > 40 | > 40 | – | – |
| COc1cc(OC)c2c(c1)C(C(O)c1ccc(OCc3ccc(Br)cc3)cc1)OC2=O (stereo unspecified) | Non-Toxic | 68.1 | 6.53 | > 40 | > 40 | – | – |
| O=C1OC(Cc2nc(Cc3ccccc3)no2)c2ccccc21 (stereo unspecified) | Non-Toxic | 25.1 | > 10 | > 40 | > 40 | – | – |
| COCCCCOc1ccc(C(O)C2OC(=O)c3c(OC)cc(OC)cc32)cc1 (stereo unspecified) | Non-Toxic | 50.3 | 8.21 | > 40 | > 40 | – | – |
| C=CCCOc1ccc(C(O)C2OC(=O)c3c(OC)cc(OC)cc32)cc1 (stereo unspecified) | Non-Toxic | 87.2 | 1.33 | > 40 | > 40 | – | – |
| CCOCCOc1ccc(C(O)C2OC(=O)c3c(OC)cc(OC)cc32)cc1 (stereo unspecified) | Non-Toxic | 42.9 | > 10 | > 40 | > 40 | – | – |
| COc1ccc2c(c1)c(CC(=O)O)c(C)n2C(=O)c1ccc(Cl)cc1 [INDOMETHACIN] | – | 61.6 | > 10 | > 40 | > 40 | – | – |
| COc1cc(OC)c2c(c1)C(C(O)c1ccc(OCc3ccc(OC(F)F)cc3)cc1)OC2=O (stereo unspecified) | Non-Toxic | 67.6 | 5.03 | > 40 | > 40 | – | – |
| O=C1OC(Cc2nc(-c3ccccc3)no2)c2ccccc21 (stereo unspecified) | Non-Toxic | 13 | > 10 | > 40 | > 40 | – | – |
| CCOc1ccc(C(O)C2OC(=O)c3c(OC)cc(OC)cc32)cc1 (stereo unspecified) | Non-Toxic | 43.2 | > 10 | > 40 | > 40 | – | – |
| COc1cc(OC)c2c(c1)C(C(O)c1ccc(OCCOc3ccccc3)cc1)OC2=O (stereo unspecified) | Non-Toxic | 41.2 | > 10 | > 40 | > 40 | – | – |
| COCCCOc1ccc(C(O)C2OC(=O)c3c(OC)cc(OC)cc32)cc1 (stereo unspecified) | Non-Toxic | 89.5 | 1.26 | > 40 | > 40 | – | – |
| COc1cc(OC)c2c(c1)C(C(O)c1ccc(OCc3ccc(OC(F)(F)F)cc3)cc1)OC2=O (stereo unspecified) | Non-Toxic | 62.8 | 8.14 | > 40 | > 40 | – | – |
| O=C1OC(Cc2nc(-c3ccc(Oc4ccccc4)cc3)no2)c2ccccc21 (stereo unspecified) | Non-Toxic | 10 | > 10 | > 40 | > 40 | – | – |
| O=C1OC(Cc2nc(-c3ccc(-c4ccccc4)cc3)no2)c2ccccc21 (stereo unspecified) | Non-Toxic | 25.2 | > 10 | > 40 | > 40 | – | – |
| COc1cc(OC)c2c(c1)C(C(O)c1ccc(OCc3ccccc3)cc1)OC2=O (stereo unspecified) | Non-Toxic | 41.2 | > 10 | > 40 | > 40 | – | – |

| Compound | Activity [1] | inhibition at 10 µM [2] [%] | IC50 [3] [µM] | IC50 [4] [µM] | IC50 [5] [µM] | Activity [6] | Activity [7] |
| --- | --- | --- | --- | --- | --- | --- | --- |
| COc1ccc(C(O)C2OC(=O)c3c(OC)cc(OC)cc32)cc1 (stereo unspecified) | Non-Toxic | 38.7 | > 10 | > 40 | > 40 | – | – |
| COc1cc(OC)c2c(c1)C(C(O)c1ccc(OCc3ccc(C#N)cc3)cc1)OC2=O (stereo unspecified) | Non-Toxic | 60.8 | 7.36 | > 40 | > 40 | – | – |
| COC1=C[C@@H]2[C@@H]3Cc4ccc(OC)c(O)c4[C@]2(CCN3C)CC1=O | – | – | – | – | – | Active | Active |
| COc1ccc(/C=C2\OC(=O)c3c(OC)cc(OC)cc32)cc1 | Non-Toxic | 36.3 | > 10 | > 40 | > 40 | – | – |
| COc1cc(OC)c2c(c1)/C(=C/c1ccc(OCc3ccccc3)cc1)OC2=O | Non-Toxic | 44.3 | > 10 | > 40 | > 40 | – | – |
| CCCCCCOc1ccc(C(O)C2OC(=O)c3c(OC)cc(OC)cc32)cc1 (stereo unspecified) | Non-Toxic | 62.2 | 5.36 | > 40 | > 40 | – | – |
| COc1cc(OC)c2c(c1)C(C(O)c1ccc(OCC(C)C)cc1)OC2=O (stereo unspecified) | Non-Toxic | 48.6 | > 10 | > 40 | > 40 | – | – |
| CCCCOc1ccc(C(O)C2OC(=O)c3c(OC)cc(OC)cc32)cc1 (stereo unspecified) | Non-Toxic | 83.7 | 1.8 | > 40 | > 40 | – | – |
| Cc1noc(CC2OC(=O)c3ccccc32)n1 (stereo unspecified) | Non-Toxic | 24.3 | > 10 | > 40 | > 40 | – | – |
| COc1cc(OC)c2c(c1)C(C(O)c1ccc(OCc3ccc(C)cc3)cc1)OC2=O (stereo unspecified) | Non-Toxic | 82.1 | 3.12 | > 40 | > 40 | – | – |
| COc1cc(OC)c2c(c1)C(C(O)c1ccc(OCC3CCCCC3)cc1)OC2=O (stereo unspecified) | Non-Toxic | 27.4 | > 10 | > 40 | > 40 | – | – |
| COc1cc(OC)c2c(c1)/C(=C/c1ccc(OCc3ccc(F)cc3)cc1)OC2=O | Non-Toxic | 48.2 | > 10 | > 40 | > 40 | – | – |
| COCCOc1ccc(C(O)C2OC(=O)c3c(OC)cc(OC)cc32)cc1 (stereo unspecified) | Non-Toxic | 41.4 | > 10 | > 40 | > 40 | – | – |
| CCCOc1ccc(C(O)C2OC(=O)c3c(OC)cc(OC)cc32)cc1 (stereo unspecified) | Non-Toxic | 53.2 | 9.26 | > 40 | > 40 | – | – |
| COc1cc(OC)c2c(c1)C(C(O)c1ccc(OCc3ccc(Cl)cc3)cc1)OC2=O (stereo unspecified) | Non-Toxic | 75.1 | 4.32 | > 40 | > 40 | – | – |
